In general, Cmax refers to the highest concentration seen after dosing.

The values below come from ChEMBL document CHEMBL1629681 (Antimicrob Agents Chemother, 2010).

Holding throughout (format): ADME, organism-based
The nature of series [1]: Cmax in patient with end-stage renal failure undergoing genius system-mediated dialysis at 4 mg/kg, iv after 2 hrs by LC/MS/MS analysis. The following applies: human, in vivo. Set-up: dose 4 mg/kg, route intravenous. The method, boiled down:
(§1)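 End-stage renal failure patients on 6-h Genius dialysis, hemodialysis or hemodiafiltration received a single 2-h iv infusion of 4 mg/kg. Venous plasma sampled before dosing and at 1, 2, 3, 4, 6 and 6.5 h from a site other than the infusion line, stored at −20°C. Quantified by LC-MS-MS against a 30 to 5,000 ng/ml calibration, analysed noncompartmentally.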

A short description of series [2]: Terminal half life in human with normal renal function. The following applies: in vivo, read-out: beta t1/2 (converted).
Series [3] in a line: Cmax in patient with end-stage renal failure undergoing hemodialysis at 4 mg/kg, iv after 2 hrs by LC/MS/MS analysis. Set-up: dose 4 mg/kg, route intravenous. Particulars: human, in vivo. The method, boiled down:
as §1

Series [4] in a line: Cmax in patient with end-stage renal failure undergoing hemodiafiltration at 4 mg/kg, iv after 2 hrs by LC/MS/MS analysis. The following applies: human, in vivo. Set-up: dose 4 mg/kg, route intravenous. The method, boiled down: as §1

For `C[C@@H](c1ncncc1F)[C@](O)(Cn1cncn1)c1ccc(F)cc1F` [VORICONAZOLE], the Cmax was 1800 ng/mL in series [1], 1700 ng/mL in series [3] and 1900 ng/mL in series [4]. Also, in series [2], the half-life was 7 h.
